Rad51 HR inh: blocks human Rad51 in homologous recombination; Q06609; hRad51 DNA strand exchange, fluorescence dequenching; inhibition, % at 10 µM; 0.085% of 200,000 active;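 active = inhibition above 40% at the single screening dose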;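 also: 0% = DMSO control wells and 100% = blanks with heterologous ssDNA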
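material = hRad51 filaments on single-stranded DNA | timing = filaments 15 min 37 °C, then compound 30 min | signal = FRET fluorescence dequenching, excitation 485 nm, emission 520 nm | benchmarks = control wells and blank wells on each plate | evaluation = percent inhibition relative to plate controls and blanks | compound = 10 µM final, single point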
Autophagy HCS: alters autophagy in cells; 0.98% of 190,000 active; calls only at 10 µM (by protocol); MEF GFP-LC3 puncta imaging; test concentration mostly 10 µM; AID 463193;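 active = percentage of spot-positive cells more than 3 SD above its plate mean, without a fluorescence outlier flag or 80% toxicity; inconclusive = no clear call, values can overlap the other calls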;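 also: spot-positive cell cutoff set from DMSO-treated cells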
Cl transport mod: KCC2 (human) Cl- transport modulation; B-score of Tl+ flux slope (higher = more flux/activation; lower = inhibition) at 10 µM; 2.2% of 190,000 active; Q9H2X9; AID 1456; KCC2 cells, thallium flux FluoZin-2 fluorescence;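 active = thallium flux slope and its plate-corrected score both differing from the plate sample mean at a set confidence after two filtering rounds, in either direction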;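 also: slope of fluorescence scaled to starting intensity during 10 to 20 s after thallium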
Target sequence (Q9H2X9 whole entry, looked up): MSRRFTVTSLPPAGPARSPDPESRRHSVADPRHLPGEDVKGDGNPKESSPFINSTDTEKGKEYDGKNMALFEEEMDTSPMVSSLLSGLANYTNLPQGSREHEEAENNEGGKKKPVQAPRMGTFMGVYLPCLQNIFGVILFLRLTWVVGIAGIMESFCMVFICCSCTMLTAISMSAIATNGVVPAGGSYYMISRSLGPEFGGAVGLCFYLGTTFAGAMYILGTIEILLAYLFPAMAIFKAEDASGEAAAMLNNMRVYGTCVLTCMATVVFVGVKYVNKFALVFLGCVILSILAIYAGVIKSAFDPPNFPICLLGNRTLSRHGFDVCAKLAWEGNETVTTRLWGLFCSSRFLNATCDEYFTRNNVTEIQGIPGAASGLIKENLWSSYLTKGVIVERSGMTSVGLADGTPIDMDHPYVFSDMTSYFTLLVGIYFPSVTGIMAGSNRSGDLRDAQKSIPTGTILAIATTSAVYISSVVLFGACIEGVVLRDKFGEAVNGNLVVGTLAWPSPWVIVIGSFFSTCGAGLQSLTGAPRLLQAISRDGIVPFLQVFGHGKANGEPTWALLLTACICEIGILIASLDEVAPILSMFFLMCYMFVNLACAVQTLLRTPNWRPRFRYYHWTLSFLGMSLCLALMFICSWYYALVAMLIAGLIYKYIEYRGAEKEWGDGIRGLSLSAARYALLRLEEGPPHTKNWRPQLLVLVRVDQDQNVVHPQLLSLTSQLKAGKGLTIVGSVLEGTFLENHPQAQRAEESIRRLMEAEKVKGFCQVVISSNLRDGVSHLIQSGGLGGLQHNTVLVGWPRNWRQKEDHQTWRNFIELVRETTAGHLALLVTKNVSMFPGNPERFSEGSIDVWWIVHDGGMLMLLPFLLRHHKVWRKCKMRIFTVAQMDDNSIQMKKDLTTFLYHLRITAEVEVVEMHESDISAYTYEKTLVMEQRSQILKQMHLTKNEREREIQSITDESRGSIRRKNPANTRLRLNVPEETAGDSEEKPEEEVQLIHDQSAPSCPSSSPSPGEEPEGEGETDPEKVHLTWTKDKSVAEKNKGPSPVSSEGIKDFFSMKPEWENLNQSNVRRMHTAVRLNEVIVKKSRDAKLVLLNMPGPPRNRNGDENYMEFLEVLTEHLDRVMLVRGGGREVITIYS
WT yeast gro inh: growth inhibition of WT yeast, mitochondrial fusion screen. mitochondrial fusion phenotypic screen, WT strain. inhibition, % at 10 µM. 2.1% of 190,000 active; in the data active = inhibition above about 58%; tested in S. cerevisiae
SKKanGAS inh: blocks kanamycin growth of S. pyogenes SKKanGAS strain; 1.3% of 300,000 active; AID 1662; BacTiter-Glo, 6 h; inhibition, % at 7.5 µM;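 active = mean replicate score, as percent of positive control median, at least 50; inconclusive = mean below 50 but one replicate at or above 50; inactive = mean and every replicate below 50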;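 also: strain carries kanamycin resistance gene driven by streptokinase promoter and grows in 40 µg/ml kanamycin; loss of luminescence reflects streptokinase promoter inhibition or plain growth inhibition; 0% = median of DMSO wells and 100% = positive control at its reference dose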
Insulin prom up: MIN6 insulin promoter up-regulation; MIN6 insulin promoter-GFP reporter, high-content imaging; active compounds read high; z-score at 5 µM; AID 1625; 0.3% of 190,000 active;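 active = z-score above 3 at 5 µM with at least 500 cells counted in the well; inconclusive = wells under 500 cells, flagged as cytotoxic or low count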
Numbers without * were called inactive; i = inactive; ? = inconclusive; . = no result given; + = active, no number. Most compounds without a hit are left out; they make up all but 4.2% or so of the library.

SMILES	Rad51 HR inh	Autophagy HCS	Cl transport mod	WT yeast gro inh	SKKanGAS inh	Insulin prom up
CC(C)CN(Cc1cc(=O)oc2cc3c(cc12)CCCC3)CC(C)C	12	.	-0.058	.	54*	-0.1
Cc1ccc(Cl)cc1N1CCN(C(=O)Cn2ccc3ccccc3c2=O)CC1	-2	i	.	4	13	-0.47
Cc1cccc(N2CCN(C(=O)c3cn(C)c(=O)c4c3c3ccccc3n4C)CC2)c1C	.	i	.	5	11	0.41
CCNC(=S)N/N=C/c1cc(C)n(-c2ccc(Cl)cc2)c1C	0	i	0.83	73*	0	-1.1
O=C(Nc1cccc(S(=O)(=O)NC2=NCCCCC2)c1)C1COc2ccccc2O1 (stereo not drawn)	6	i	0.031	-4	1	-0.36
Cc1cccc(Nc2nnc(-c3ccc(N4CCOCC4)c([N+](=O)[O-])c3)c3ccccc23)c1	-1	i	-0.48	-6	59*	-0.73
CCn1c2ccccc2c2nc3cc(S(=O)(=O)N4CCOCC4)ccc3nc21	.	i	0.64	25	4	0.57
COc1ccc(C(=O)/C=C/C(=O)N(CC(=O)NC2CCCCC2)Cc2cccs2)c(O)c1	-4	i	0.16	65*	-12	?
Cc1ccc(NC(=O)CCc2ccc(C)o2)c(C)c1	.	.	.	.	-5	.
Cc1cccc(C(C)C)c1NC(=O)CN1C(=O)NC2(CCc3ccccc32)C1=O (stereo not drawn)	.	.	.	.	-5	.
COc1ccc(OC)c(NC(=O)CCc2c[nH]c3ccccc23)c1	-27	i	-1.5	5	0	0.28
Cc1ccc(NC(=S)Nc2cccc3cnccc23)cc1C	-10	i	0.019	59*	-32	.
Cc1ccc(N=N/C(=C\O)C(=O)c2ccncc2)cc1	-3	i	.	-1	1	-1.2
COc1cccc(C(=O)NN2C(=S)N(c3ccccc3)C(=O)C2CC(N)=O)c1 (stereo not drawn)	11	.	0.11	.	0	.
O=C(O)c1cccc2c1C(=O)c1ccccc1-2	6	.	1.4	.	-4	0.03
Oc1c(Br)cccc1/C=N/c1ncn[nH]1	.	.	.	.	17	.
COc1ccc(/C=N/Nc2ccc(C(=O)O)cc2)cc1Br	17	i	-0.5	-2	14	-0.06
O=C(N/N=C/c1ccccn1)c1ccc(Br)cc1	-4	i	4.2*	25	-3	1.6
CCOP(=O)(OCC)C(Nc1cccc(C(F)(F)F)c1)c1ccc(Br)cc1 (stereo not drawn)	1	i	0.2	80*	13	-0.69
Cc1nc(NCCc2ccc(S(N)(=O)=O)cc2)c2c(C)c(C)sc2n1	0	i	21*	-9	-2	.
COCCCN1C(=O)c2ccc(C(=O)NCCc3ccccc3)cc2C1=O	.	.	.	.	5	.
COc1ccc(Br)cc1S(=O)(=O)N(CC(=O)N1CCN(C)CC1)c1ccccc1	.	.	.	.	-2	.
Cc1cc(C)n(-c2nc3ccccc3c3nc(C)nn23)n1	10	i	1.4	9	8	-0.48
COc1cc(OC)cc(-c2nc3ccccc3c(=O)n2OC(=O)c2ccc(Br)cc2)c1	3	i	-0.6	-7	9	0.61
FC(F)(F)c1cccc(Nc2cc(-c3ccccc3)nc3ncnn23)c1	10	.	1.7	.	4	-0.09
SMILES	Rad51 HR inh	Autophagy HCS	Cl transport mod	WT yeast gro inh	SKKanGAS inh	Insulin prom up
CCOC(=O)c1sc2cc([N+](=O)[O-])cc(SCC(C)C)c2c1N	-138	+	0.11	6	0	.
CN(C)c1nc(N)nc(/C(C#N)=C/C2CC3C=CC2C3)n1 (stereo not drawn)	-10	i	.	.	6	3*
Cn1c(=O)[nH]c(=O)c2c1nc(CN1CCN(c3cccc(Cl)c3)CC1)n2CCCc1ccccc1	-1	i	1.2	7	25	-0.6
CC(=O)Nc1nc(SCC(=O)NCc2ccc(F)cc2)[nH]c(=O)c1NC(=O)c1cccs1	3	+	0.67	-15	-4	-0.19
CN(CC(=O)NCCc1ccccc1)Cc1ccco1	.	.	.	.	-11	.
COC(=O)COC(=O)c1ccccc1NC(=O)c1ccccc1	-3	i	-0.78	71*	-7	0.45
O=c1cc(/N=C/c2coc3c(ccc4ccccc43)c2=O)[nH]c(=S)[nH]1	-2	i	-0.7	-5	87*	?
CCC(C)(C)NC(=O)CN(C(=O)CCC(=O)Nc1nccs1)c1ccc2c(c1)OCCO2	.	.	.	.	8	.
CCn1c2ccc(Cl)cc2c2nc3ccccc3nc21	6	i	0.33	10	14	-0.4
NC(N)=NS(=O)(=O)c1ccc(NC(=S)NC(=O)c2ccc3c(c2)OCO3)cc1	0	i	1.4	3	-3	0.9
CC(C)(C)c1ccc(C(=O)Nc2cccc([N+](=O)[O-])c2)cc1	10	i	0.053	62*	13	-1.2
CC1CCCN(Cc2nc3c(c(=O)n(C)c(=O)n3C)n2CC(N)=O)C1 (stereo not drawn)	0	i	.	98*	2	-0.31
N#C/C(=C(/O)c1ccc2c(c1)OCO2)c1nc2cc(C(F)(F)F)ccc2s1	.	.	.	.	52*	.
CN(Cc1ccccc1)C(=O)COC(=O)CCNC(=O)c1ccccc1Cl	6	i	-1.7	1	-12	-0.25
Cc1ccc(NC(=O)N(Cc2ccc3c(c2)OCO3)Cc2cc3cc4c(cc3[nH]c2=O)OCCO4)cc1	-4	+	0.3	35	26	-5.4
CCOc1cccc(C(=O)Nc2ccc3c(c2)OCCO3)c1	.	.	.	.	-8	.
COc1ccccc1C(=O)Nc1ccc(Cc2ccncc2)cc1	22	i	-1.3	15	-8	.
FC(F)(F)c1cc(-c2ccccc2)nc(N2CCCCC2)n1	5	i	-0.078	-7	84*	-0.55
Cn1c(SCC(=O)N/N=C/c2cc([N+](=O)[O-])ccc2O)nnc1-c1ccccc1	0	.	-0.2	.	93*	.
O=C(Nc1ccccc1N1CCCC1)c1ccccc1F	.	.	.	.	6	.
CC(C)Cc1nc(N2CCCCC2)c(C#N)c2c1CCC2	9	i	.	24	51*	-0.25
C/C(=N\NC(=O)c1ccc(Cl)c(Cl)c1)c1ccccn1	.	.	.	.	92*	.
Cc1cc(NCCCN2CCOCC2)n2ncc(-c3ccc(Cl)cc3)c2n1	-2	i	0.58	29	18	-0.13
COc1cccc(COC(=O)c2sc3nc4n(c(=O)c3c2C)CCC4)c1OC	.	.	.	.	93*	.
O=C(Nc1ccc(Cl)cc1)N1CCC(c2nc(-c3ccccc3Cl)no2)CC1	8	i	-0.74	64*	35	0.37
CCN1CCN(c2cc(-c3ccccc3)nc3cc(-c4cccc(F)c4)nn23)CC1	-6	i	0.81	82*	20	?

Compound activity: PubChem BioAssay, several laboratories
